Starred links: 1 amine or outer side, 2 acyl side, 3 side chain; linkers in the order of their positions; H or OH if unused. Non-standard residues stand in square brackets, D forms with d. Residues, ends and D or L forms follow the SMILES beside them. ξ: configuration not given here. *: point of attachment. Hydrocinnamoyl = O=C(CCc1ccccc1)*; ξF = NC(Cc1ccccc1)C(=O)O; Cbz = O=C(OCc1ccccc1)*; Boc = CC(C)(C)OC(=O)*; ξL = CC(C)CC(N)C(=O)O; CO = O=C([*:1])[*:2]; NHBn = c1ccc(CN*)cc1; ξAbu = CCC(N)C(=O)O; ξS = NC(CO)C(=O)O; CH2F = FC*
What was measured:
[1] = molecular target: Cathepsin B (Homo sapiens) (UniProt P07858); experiment: Compound was tested for inhibitory against cathepsin B
Outline: (§1)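 Rates of enzyme inactivation for cathepsins B and L were measured using Cbz-Phe-Arg-AMC as the fluorogenic substrate, under previously published assay conditions.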

[2] = molecular target: T1, Calpain-1 catalytic subunit (Homo sapiens) (UniProt P07384); experiment: Inhibition of Calpain-I receptor
T1 sequence (whole entry): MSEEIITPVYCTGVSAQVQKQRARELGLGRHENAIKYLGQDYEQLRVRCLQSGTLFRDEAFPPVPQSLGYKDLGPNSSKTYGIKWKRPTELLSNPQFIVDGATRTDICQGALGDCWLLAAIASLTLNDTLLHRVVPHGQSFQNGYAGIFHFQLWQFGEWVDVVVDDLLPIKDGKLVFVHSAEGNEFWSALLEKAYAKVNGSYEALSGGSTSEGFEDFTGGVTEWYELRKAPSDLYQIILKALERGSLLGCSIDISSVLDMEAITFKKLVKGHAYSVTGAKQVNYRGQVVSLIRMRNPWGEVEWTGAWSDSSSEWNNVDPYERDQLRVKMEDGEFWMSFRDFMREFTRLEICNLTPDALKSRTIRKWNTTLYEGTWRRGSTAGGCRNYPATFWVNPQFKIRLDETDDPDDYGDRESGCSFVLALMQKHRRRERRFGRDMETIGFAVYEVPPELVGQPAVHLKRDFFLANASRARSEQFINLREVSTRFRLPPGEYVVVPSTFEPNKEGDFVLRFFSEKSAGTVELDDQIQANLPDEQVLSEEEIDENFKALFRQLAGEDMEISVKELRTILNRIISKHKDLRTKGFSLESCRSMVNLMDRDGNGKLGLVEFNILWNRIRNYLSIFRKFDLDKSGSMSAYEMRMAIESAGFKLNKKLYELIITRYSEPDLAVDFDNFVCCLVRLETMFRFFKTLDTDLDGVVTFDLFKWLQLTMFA

[3] = molecular target: Procathepsin L (Homo sapiens) (UniProt P07711); experiment: Compound was tested for inhibitory against cathepsin L.; outline: as §1
Procathepsin L (Homo sapiens), sequence (P07711 114-333 limits assumed): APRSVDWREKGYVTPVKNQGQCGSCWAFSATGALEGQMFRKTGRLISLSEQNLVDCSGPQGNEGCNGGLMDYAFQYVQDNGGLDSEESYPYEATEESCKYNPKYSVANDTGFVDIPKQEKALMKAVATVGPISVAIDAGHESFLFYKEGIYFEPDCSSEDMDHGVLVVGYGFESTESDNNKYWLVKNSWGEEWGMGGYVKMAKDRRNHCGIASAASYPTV

MOLT-4 [4] = experiment: Inhibitory activity against MOH-4 cells(Human Leukemia T- cells) using intact cell assay method.; assay type: functional, cell-based
Outline: (§2)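 Molt-4 cells (2×10^7/mL in HEPES-buffered saline, pH 7.2–7.5) were preincubated with inhibitor for 10 min at 37 °C, then challenged for 30 min at 37 °C by adding medium containing inhibitor, 10 mM Ca2+ and 40 μM ionomycin. Lysates were immunoblotted for calpain I-mediated spectrin breakdown products. Percent inhibition came from densitometry against no-inhibitor samples; IC50 by nonlinear regression.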

[5] = molecular target: Cathepsin B (Homo sapiens) (UniProt P07858); experiment: Compound was tested for inhibitory against Cathepsin B; outline: as §1
[6] = molecular target: Procathepsin L (Homo sapiens) (UniProt P07711); experiment: Compound was tested for inhibitory against cathepsin L; outline: as §1
[7] = molecular target: Procathepsin L (Homo sapiens) (UniProt P07711); experiment: Compound was tested for inhibitory activity against cathepsin L; outline: as §1
[8] = molecular target: Cathepsin B (Homo sapiens) (UniProt P07858); experiment: Compound was tested for inhibitory activity against cathepsin B
Outline: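 Rate of inactivation of cathepsin B, with Cbz-Phe-Arg-AMC as substrate.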

[9] = molecular target: T1, Calpain-1 catalytic subunit (Homo sapiens); experiment: Compound was tested for inhibitory uM
[10] = molecular target: Cathepsin B (Homo sapiens) (UniProt P07858); experiment: Compound was tested for inhibitory activities against cathepsin B; outline: as §1
MOLT-4 [11] = experiment: Inhibitory activity against […] cells(Human Leukemia T- cells) using intact cell assay method, at 10 uM; assay type: functional; outline: as §2

| Compound | K [1] [M⁻¹ s⁻¹] | K [2] [M⁻¹ s⁻¹] | IC50 (MOLT-4 [4]) [µM] | K [6] [M⁻¹ s⁻¹] | further results |
| --- | --- | --- | --- | --- | --- |
| CC(C)C[C@H](NC(=O)N1CCc2ccccc2C1)C(=O)NC(Cc1ccccc1)C(=O)CF (stereo partly specified) |  |  | 0.2 | 48400 | K [5]: 7500 M⁻¹ s⁻¹ |
| CC(NC(=O)[C@H](Cc1ccccc1)NC(=O)OCc1ccccc1)C(=O)CF (stereo partly specified) |  |  |  | 110000 | K [8]: 21000 M⁻¹ s⁻¹; K [9]: No significant inhibition |
| CCC(NC(=O)[C@H](CC(C)C)NC(=O)OCc1ccccc1)C(=O)CF (stereo partly drawn) (Cbz-Leu-[ξAbu]-CH2F) | 24500 | 24200 |  | 64000 |  |
| CC(C)[C@H](NC(=O)OCc1ccccc1)C(=O)NC(Cc1ccccc1)C(=O)CF (stereo partly drawn) (Cbz-Val-[ξF]-CH2F) | 360 | 35000 |  | 21500 |  |
| CC(C)CC(NC(=O)OCc1ccccc1)C(=O)N[C@@H](CC(C)C)C(=O)NC(Cc1ccccc1)C(=O)CF (stereo partly specified) (Cbz-[ξL]-Leu-[ξF]-CH2F) | 4600 | 290000 | 0.1 | 256000 |  |
| CC(C)C[C@H](NC(=O)CCc1ccccc1)C(=O)NC(Cc1ccccc1)C(=O)CF (stereo partly specified) (Hydrocinnamoyl-Leu-[ξF]-CH2F) | 600 | 26600 |  | 800 |  |
| CC(C)C[C@H](NC(=O)NCc1ccccc1)C(=O)NC(Cc1ccccc1)C(=O)CF (stereo partly specified) ({NHBn-CO}-Leu-[ξF]-CH2F) |  | 67000 | 0.8 |  | K [5]: 275 M⁻¹ s⁻¹; K [7]: 9400 M⁻¹ s⁻¹ |

Now from value to molecule, other results behind:

| K [1] [M⁻¹ s⁻¹] | K [2] [M⁻¹ s⁻¹] | IC50 (MOLT-4 [4]) [µM] | K [6] [M⁻¹ s⁻¹] | Compound | further results |
| --- | --- | --- | --- | --- | --- |
| 100 | 67200 | 10 |  | CC(C)C[C@H](NS(=O)(=O)N1CCOCC1)C(=O)NC(Cc1ccccc1)C(=O)CF (stereo partly specified) | K [3]: 3200 M⁻¹ s⁻¹ |
| 9000 | 100000 | 1.3 |  | CC(C)C[C@H](NC(=O)OCc1ccccc1)C(=O)NC(COC1CCCCO1)C(=O)CF (stereo partly specified) | K [7]: 22600 M⁻¹ s⁻¹ |
|  | 4700 |  |  | CC(C)C[C@H](NC(=O)[C@H]1O[C@@H]1C(=O)O)C(=O)NCCCCN=C(N)N |  |
|  | 68600 |  | 100 | CC(C)C[C@H](NC(=O)OC(C)(C)C)C(=O)NC(Cc1ccccc1)C(=O)CF (stereo partly drawn) (Boc-Leu-[ξF]-CH2F) | K [10]: 150 M⁻¹ s⁻¹; inhibition at 10 µM (MOLT-4 [11]): 42% |
| 300 | 136000 | 0.2 | 5000 | CC(C)C[C@H](NC(=O)OCc1ccccc1)C(=O)NC(Cc1ccccc1)C(=O)CF (stereo partly drawn) (Cbz-Leu-[ξF]-CH2F) |  |
| 16300 | 21000 |  | 31000 | CC(C)C[C@H](NC(=O)OCc1ccccc1)C(=O)NC(CO)C(=O)CF (stereo partly drawn) (Cbz-Leu-[ξS]-CH2F) |  |
| 25 | 8000 |  | 250 | CC(C)C[C@H](N)C(=O)N[C@@H](Cc1ccccc1)C(=O)CF (H-Leu-Phe-CH2F) |  |
